Laboratory results: ChEMBL document CHEMBL4715714, “Design, synthesis and biological evaluation of thiosemicarbazones, hydrazinobenzothiazoles and arylhydrazones as anticancer agents with a potential to overcome multidrug resistance” (Eur J Med Chem, 2016)
pIC50: −log10 of the molar value. Calls of active or inactive are those of the source. No cut-off for these calls is given here.

Key:
[1] = Selectivity ratio of IC50 for human MES-SA cells to IC50 for human MES-SA/DX5 cells incubated for 72 hrs by MTT assay; format: functional
Outline: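 The selectivity ratio is the IC50 in P-gp-negative parental cells divided by the IC50 in the P-gp-positive resistant partner.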

MES-SA/Dx5 [2] = experiment: Cytotoxicity against human MES-SA/DX5 cells transfected with mCherry fluorescent protein assessed as inhibition of cell proliferation incubated for 72 hrs by fluorescent assay; format: functional, cell-based; details: Homo sapiens, MES-SA/Dx5, 72 h; for pIC50: read-out: IC50; for IC50: read-out: pIC50 (converted)
Outline: (§1)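 MES-SA and MES-SA/Dx5 cells were made to stably express mCherry by lentiviral transduction. Cells were seeded at 5000 (96-well) or 2500 (384-well) per well, allowed to attach 24 h, then treated with compound dilutions for 72 h. Viability was read as fluorescence, excitation 585 nm, emission 610 nm.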

A2780 = experiment: Cytotoxicity against human A2780 cells assessed as inhibition of cell proliferation incubated for 72 hrs by MTT assay; format: functional, cell-based; details: A2780, 72 h; for pIC50: read-out: IC50; for IC50: read-out: pIC50 (converted)
Outline: (§2)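 Cells were seeded (10000/well for A2780, 5000/well for MES-SA/Dx5 and KB-3-1/V1) and left to attach 12 h, then exposed to compound for 72 h. Medium was removed, and MTT (0.83 mg/mL) was added for 1 h at 37 °C. Cells were lysed in DMSO and absorbance read at 540 nm. Signal was corrected for unstained lysate background, normalized to untreated cells, and IC50 taken from a sigmoidal dose-response fit.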

HFF = experiment: Cytotoxicity against human HFF cells by MTT assay
MES-SA/Dx5 [3] = experiment: Cytotoxicity against human MES-SA/DX5 cells incubated for 72 hrs in presence of efflux pump inhibitor, Tariquidar by MTT assay; format: functional, cell-based
Outline: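 Run as the 72 h MTT viability readout (12 h attachment, MTT 0.83 mg/mL for 1 h, DMSO lysis, A540), with the P-gp inhibitor Tariquidar at 1 µM co-present. IC50 came from sigmoidal fits of 2 to 4 independent experiments.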

KB 3-1 = experiment: Cytotoxicity against human KB-3-1 cells assessed as inhibition of cell proliferation incubated for 72 hrs by MTT assay; format: functional, cell-based; details: KB 3-1, 72 h; for pIC50: read-out: IC50; for IC50: read-out: pIC50 (converted); outline: as §2
[4] = Selectivity ratio of IC50 for human MES-SA cells transfected with mCherry to IC50 for human MES-SA/DX5 cells transfected with mCherry incubated for 72 hrs by fluorescent assay; format: functional
MES-SA [5] = experiment: Cytotoxicity against human MES-SA cells assessed as inhibition of cell proliferation incubated for 72 hrs by MTT assay; format: functional, cell-based; details: for pIC50: read-out: IC50; for IC50: read-out: pIC50 (converted); outline: as §2
[6] = Cytotoxicity against human A2780adr cells assessed as inhibition of cell proliferation incubated for 72 hrs by MTT assay; format: functional, cell-based; details: A2780 ADR; for pIC50: read-out: IC50; for IC50: read-out: pIC50 (converted); outline: as §2
MES-SA/Dx5 [7] = experiment: Cytotoxicity against human MES-SA/DX5 cells assessed as inhibition of cell proliferation incubated for 72 hrs by MTT assay; format: functional, cell-based; details: MES-SA/Dx5, 72 h; for pIC50: read-out: IC50; for IC50: read-out: pIC50 (converted); outline: as §2
KB-V1 = experiment: Cytotoxicity against human KB-V1 cells assessed as inhibition of cell proliferation incubated for 72 hrs by MTT assay; format: functional, cell-based; details: KB-V1, 72 h; for pIC50: read-out: IC50; for IC50: read-out: pIC50 (converted); outline: as §2
MES-SA [8] = experiment: Cytotoxicity against human MES-SA cells transfected with mCherry fluorescent protein assessed as inhibition of cell proliferation incubated for 72 hrs by fluorescent assay; format: functional, cell-based; details: Homo sapiens, MES-SA, 72 h; for pIC50: read-out: IC50; for IC50: read-out: pIC50 (converted); outline: as §1
MES-SA/Dx5 [9] = experiment: Reduction in P-gp expression in human MES-SA/DX5 cells at IC20 concentration incubated for 5 days by calcein-AM staining based flow cytometric analysis; format: functional, cell-based; details: time 5.0 day
Outline: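 MES-SA/Dx5 cells were grown 5 days with compound at IC20 values calculated from viability assays, then recovered in drug-free medium refreshed every fifth day. At 80% confluency, cells were stained with Calcein AM with or without verapamil, with TO-PRO-3 excluding dead cells, and analysed by flow cytometry for the P-gp-negative fraction.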

MES-SA/Dx5 [10] = experiment: Cytotoxicity against human MES-SA/DX5 cells transfected with mCherry fluorescent protein incubated for 72 hrs in presence of efflux pump inhibitor, Tariquidar by fluorescence assay; format: functional, cell-based
Outline: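 The mCherry-expressing cells (lentiviral) were seeded at 5000 or 2500 per well, attached for 24 h, and exposed 72 h to compounds with Tariquidar coadministered. Live-cell signal was fluorescence at 585 nm excitation and 610 nm emission.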

SMILES | Ratio IC50 [1] | pIC50 (MES-SA/Dx5 [2]) | pIC50 (A2780) | IC50 (A2780) | Activity (HFF) | Activity (MES-SA/Dx5 [3]) | pIC50 (KB 3-1) | IC50 (KB 3-1) | Ratio IC50 [4] | pIC50 (MES-SA [5]) | IC50 (MES-SA [5]) | pIC50 [6] | IC50 [6] | pIC50 (MES-SA/Dx5 [7]) | IC50 (MES-SA/Dx5 [7]) | pIC50 (KB-V1) | IC50 (KB-V1) | pIC50 (MES-SA [8]) | Activity (MES-SA/Dx5 [10]) | IC50 (MES-SA/Dx5 [2]) | also measured
Cc1ccc(NC(=S)N/N=C2\C(=O)Nc3ccccc32)cc1 | 1.87 | 5.49 | 5.01 | 9.55 µM | Toxic | Active | 5.35 | 4.17 µM | 3.1 | 5.27 | 5.13 µM | 5.06 | 8.91 µM | 5.49 | 3.31 µM | 5.40 | 3.98 µM | 4.95 | inactive |  | inhibition (MES-SA/Dx5 [9]): Active
C/C(=N\Nc1nc2ccccc2s1)c1ccccn1 | 17.58 | 7.00 | 7.03 | 0.0891 µM | Non-Toxic | Active | 6.47 | 0.372 µM |  | 6.70 | 0.219 µM | 7.51 | 0.0302 µM | 7.85 | 0.0123 µM | 6.55 | 0.295 µM | 6.60 |  | 0.0832 µM | IC50 (MES-SA [8]): 0.24 µM
COc1ccc(NC(=S)N/N=C2\C(=O)Nc3ccc(OC(F)(F)F)cc32)cc1 | 2.31 | 5.60 | 5.47 | 3.24 µM |  | inactive | 5.18 | 6.17 µM | 3.29 | 5.21 | 5.75 µM | 5.42 | 3.55 µM | 5.56 | 2.57 µM | 5.41 | 3.89 µM | 5.09 | inactive |  | 
COc1ccc(NC(=S)N/N=C(\C)c2ccccn2)cc1 | 22.59 | 7.19 | 7.34 | 0.0457 µM |  | Active | 6.02 | 0.692 µM | 4.54 | 6.47 | 0.339 µM | 7.51 | 0.0282 µM | 7.85 | 0.0141 µM | 5.76 | 1.05 µM | 6.60 | Active | 0.0575 µM | IC50 (MES-SA [8]): 0.229 µM
Cc1ccc(NC(=S)N/N=C/c2ccccc2O)cc1 |  | 5.73 | 5.29 | 5.01 µM | Toxic |  | 5.47 | 3.31 µM |  | 5.40 |  | 5.22 | 6.03 µM | 5.27 |  | 5.43 | 3.47 µM | 5.84 |  |  | 
COc1ccc(NC(=S)NNC2=c3ccccc3=NC2=O)cc1 |  |  |  |  | Toxic |  |  |  |  |  |  |  |  |  |  |  |  |  |  |  | 
Oc1ccccc1/C=N/Nc1nc2ccccc2s1 | 2.04 | 5.34 | 5.50 | 3.09 µM |  | Active | 4.74 | 15.8 µM | 7.18 | 4.61 | 23.4 µM | 5.22 | 5.89 µM | 4.98 | 9.55 µM | 4.93 | 11.7 µM | 4.63 | inactive | 4.27 µM | IC50 (MES-SA [8]): 26.9 µM
